Assay results collected from several papers.
Lines come from different studies, so protocols differ.
Target: Serine/threonine-protein kinase Chk1 (CHEK1, Homo sapiens, UniProt O14757)
Sequence (O14757 1-476, as in one of the studies): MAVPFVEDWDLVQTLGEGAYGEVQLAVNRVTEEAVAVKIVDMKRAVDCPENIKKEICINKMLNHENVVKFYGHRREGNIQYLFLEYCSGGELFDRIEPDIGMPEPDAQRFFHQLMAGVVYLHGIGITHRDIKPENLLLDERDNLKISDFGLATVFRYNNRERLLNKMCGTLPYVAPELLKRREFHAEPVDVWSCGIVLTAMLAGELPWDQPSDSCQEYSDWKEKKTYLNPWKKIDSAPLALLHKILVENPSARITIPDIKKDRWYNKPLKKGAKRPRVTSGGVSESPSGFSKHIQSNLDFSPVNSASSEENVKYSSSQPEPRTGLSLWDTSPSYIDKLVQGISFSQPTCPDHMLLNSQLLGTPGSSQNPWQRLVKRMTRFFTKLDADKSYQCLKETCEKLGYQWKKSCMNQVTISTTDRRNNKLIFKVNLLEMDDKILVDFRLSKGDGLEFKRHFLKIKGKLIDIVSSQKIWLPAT

O=C(NCC1CCOCC1)c1n[nH]cc1NC(=O)c1c(F)cccc1F
remaining binding (binding; competition with immobilised ligand; 1 µM): 100%

CC(=O)N1CCC(c2ccc(C(=O)NC(=N)N)cc2C(F)(F)F)CC1
remaining binding (cell-free assay; competition with immobilised ligand; 1 µM): 95%

O=C(c1ccc(Nc2ncc(Cl)c(-c3cc4ccccc4s3)n2)cc1)N1CCC(N2CCCC2)CC1
remaining binding (binding; competition with immobilised ligand; 1 µM): 54%

CN(C)c1ncc(F)c(-c2cnn3ncccc23)n1
remaining binding (binding; 1 µM): 87%

FC(F)(F)Oc1cccc(-c2cnc3ccc(-c4ccncc4)nn23)c1
remaining binding (cell-free assay; competition with immobilised ligand; 5 µM): 100%

CC(C)CC(=O)N1CCc2nc(-c3ccc(Br)cc3)nc(N(C)Cc3ccccc3)c2C1
remaining binding (cell-free assay; competition with immobilised ligand; 0.1 µM): 100%

COc1cnc(Nc2cccc(S(N)(=O)=O)c2)nc1N1CCN(c2ccccc2)C(=O)C1
remaining binding (binding; competition with immobilised ligand; 1 µM): 100%

c1cncc(-c2cccc(Nc3nccc(NC4CCCCC4)n3)c2)c1
remaining binding (binding; competition with immobilised ligand; 10 µM): 94%

c1cnn2ncc(-c3ccnc(N4CCC45COC5)n3)c2c1
remaining binding (binding; 1 µM): 89%

O=C(NCCCN1CCOCC1)c1ccc(Nc2nccc(-c3cc4ccccc4s3)n2)cc1
remaining binding (binding; competition with immobilised ligand; 1 µM): 100%

CC(=O)Nc1c(C(C)=O)c(=O)n(C)c2nc(-c3ccc(Cl)cc3Cl)c(-c3ccc(Cl)cc3)cc12
remaining binding (cell-free assay; competition with immobilised ligand; 1 µM): 100%

C[C@@H]1CN(c2ccc3ncc(-c4ccc5[nH]nc(C6CC6)c5c4)n3n2)C[C@H](C)O1
remaining binding (binding; competition with immobilised ligand; 0.5 µM): 100%

CN(C)c1nccc(-c2cnn3ncccc23)n1
remaining binding (binding; 1 µM): 100%

CNC(=O)c1ccc(Nc2ncc(C(F)(F)F)c(NCc3nccnc3N(C)S(C)(=O)=O)n2)cc1
remaining binding (cell-free assay; competition with immobilised ligand; 0.1 µM): 100%

C[C@H]1CCN(c2nccc(-c3cnn4ncccc34)n2)C1
remaining binding (binding; 1 µM): 76%

CC(=O)c1c(NS(C)(=O)=O)c2cc(-c3ccc(Cl)cc3)c(-c3ccc(Cl)cc3Cl)nc2n(C)c1=O
remaining binding (cell-free assay; competition with immobilised ligand; 1 µM): 100%

O=C(c1ccc(Nc2ncc(Cl)c(-c3ccc(Cl)s3)n2)cc1)N1CCC(N2CCCC2)CC1
remaining binding (binding; competition with immobilised ligand; 1 µM): 37%

N[C@@H]1CCN(c2nccc(-c3cnn4ncccc34)n2)C1
remaining binding (binding; 1 µM): 100%

Cc1nc(C2CCN(C(=O)c3ccc(OC(F)(F)F)cc3N)CC2)c2ncc(N3CCN(C)CC3)cc2n1
remaining binding (cell-free assay; competition with immobilised ligand; 1 µM): 100%

COc1ccnn2ncc(-c3ccnc(N(C)C)n3)c12
remaining binding (binding; 1 µM): 94%

CCCCN(CCCC)C(=O)CN1C[C@H](c2cc(OC)c3c(c2)OCO3)[C@@H](C(=O)O)[C@@H]1CC(C)(C)CCC
remaining binding (cell-free assay; competition with immobilised ligand; 1 µM): 100%

COc1cnc(Nc2cccc(S(N)(=O)=O)c2)nc1N1CCN(c2ccccc2)CC1
remaining binding (binding; competition with immobilised ligand; 1 µM): 100%

CN(CCCC(F)(F)F)c1nccc(-c2cnn3ncccc23)n1
remaining binding (binding; 1 µM): 100%
